Reference: ChEMBL document CHEMBL1158511, “Tricyclic dihydroquinazolinones as novel 5-HT2C selective and orally efficacious anti-obesity agents” (Bioorg Med Chem Lett, 2010)

Key:
[1] = molecular target: T1, 5-hydroxytryptamine receptor 2C (Homo sapiens) (UniProt P28335); assay: Intrinsic activity at human recombinant 5HT2C receptor at 3 uM expressed in HEK293E cells by FLIPR assay relative to control; assay type: cell-based
T1 sequence (whole entry): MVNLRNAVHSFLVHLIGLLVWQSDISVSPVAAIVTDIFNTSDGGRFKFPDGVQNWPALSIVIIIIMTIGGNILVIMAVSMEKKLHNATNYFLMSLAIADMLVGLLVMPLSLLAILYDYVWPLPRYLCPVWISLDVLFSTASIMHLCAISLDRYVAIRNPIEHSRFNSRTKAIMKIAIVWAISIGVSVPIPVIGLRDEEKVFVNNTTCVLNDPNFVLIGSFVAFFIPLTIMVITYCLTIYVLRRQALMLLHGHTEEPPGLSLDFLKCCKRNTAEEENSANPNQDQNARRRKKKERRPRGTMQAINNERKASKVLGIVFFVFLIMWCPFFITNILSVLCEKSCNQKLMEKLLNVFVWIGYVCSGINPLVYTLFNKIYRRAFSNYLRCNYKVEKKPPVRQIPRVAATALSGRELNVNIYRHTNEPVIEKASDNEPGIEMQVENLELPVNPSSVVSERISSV
Outline: (§1)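 FLIPR calcium mobilization in HEK293E cells expressing the human receptor. Intrinsic activity is expressed relative to activation by 3 µM serotonin, defined as 1.0. Values are means of ≥2 independent 12-point dose-response curves.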

[2] = molecular target: T2, 5-hydroxytryptamine receptor 2B (Homo sapiens, UniProt P41595); assay: Agonist activity at human recombinant 5HT2B receptor expressed in HEK293E cells by FLIPR assay; assay type: functional, cell-based
Outline: (§2)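 Calcium mobilization measured by FLIPR in HEK293E cells expressing human 5-HT2A, 5-HT2B or 5-HT2C receptor. Values are means of ≥2 independent 12-point dose-response curves (n ≥4 where SD is given). mCPP is the positive control.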

[3] = molecular target: T2, 5-hydroxytryptamine receptor 2B; assay: Displacement of [3H]LSD from human recombinant 5HT2B receptor expressed in HEK293E cells
[4] = molecular target: T2, 5-hydroxytryptamine receptor 2B; assay: Intrinsic activity at human recombinant 5HT2B receptor expressed in HEK293E cells by FLIPR assay at 3 uM relative to control; assay type: cell-based; outline: as §1
[5] = molecular target: T3, 5-hydroxytryptamine receptor 2C (Homo sapiens, UniProt P28335); assay: Displacement of [125I]DOI from human recombinant 5HT2C receptor expressed in HEK293E cells; assay type: cell-based
T3 sequence (P28335 whole entry): T1 sequence (whole entry)
Outline: (§3)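 Radioligand binding with [125I]DOI at the human 5-HT2C or 5-HT2A receptor. Ki is the mean of ≥2 independent 12-point dose-response curves (n ≥4 where SD is given).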

[6] = molecular target: T4, 5-hydroxytryptamine receptor 2A (Homo sapiens, UniProt P28223); assay: Agonist activity at human recombinant 5HT2A receptor expressed in HEK293E cells by FLIPR assay; assay type: functional, cell-based; outline: as §2
[7] = molecular target: T3, 5-hydroxytryptamine receptor 2C; assay: Agonist activity at human recombinant 5HT2C receptor expressed in HEK293E cells by FLIPR assay; assay type: functional, cell-based; outline: as §2
[8] = molecular target: T4, 5-hydroxytryptamine receptor 2A; assay: Intrinsic activity at human recombinant 5HT2A receptor expressed in HEK293E cells by FLIPR assay at 3 uM relative to control; assay type: cell-based; outline: as §1
[9] = molecular target: T4, 5-hydroxytryptamine receptor 2A; assay: Displacement of [125I]DOI from human recombinant 5HT2A receptor expressed in HEK293E cells; assay type: cell-based; outline: as §3
[10] = AUC in Sprague-Dawley rat at 10 mg/kg, po after 8 hrs; assay type: ADME, organism-based; set-up: time < 8 hr, dose 10 mg/kg, route oral; details: plasma
Outline: (§4)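 Male Sprague–Dawley rats given a single oral dose, 2 animals per value. AUC is taken over 0–8 h. Plasma and total brain levels are measured at 8 h post dose.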

Rattus norvegicus [11] = assay: Antiobesity activity in Sprague-Dawley rat assessed as reduction of food intake at 30 mg/kg, po after 20 hrs; assay type: functional; set-up: scale not given: the % may be the effect or the level left
Outline: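 Male Sprague–Dawley rats (n = 6) are dosed orally 60 min before dark-cycle onset. Vehicle is 14% propylene glycol, 1% tween, 85% water (v/v/v). Food pellet consumption over 20 h is compared with vehicle-treated animals as percent reduction. Water intake and locomotor activity are recorded at the same time.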

Rattus norvegicus [12] = assay: Antiobesity activity in Sprague-Dawley rat assessed as reduction of body weight at 30 mg/kg, po after 4 days; assay type: functional; set-up: scale not given: the % may be the effect or the level left
Outline: (§5)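 Male Sprague–Dawley rats, about 240 g (n = 8), were dosed orally once daily for 4 days with compound or vehicle (14% propylene glycol, 1% tween, 85% water, v/v/v). Body weight, food and water intake were measured daily and compared with vehicle.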

[13] = Tmax in Sprague-Dawley rat at 10 mg/kg, po; assay type: ADME, organism-based; set-up: dose 10 mg/kg, route oral; details: in vivo
Outline: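 Male Sprague–Dawley rats were dosed po only at 1 or 10 mpk. Values are means of 2 animals. AUC was collected over 4 h. Plasma and total brain levels were taken at 4 h post dose.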

[14] = Plasma concentration in Sprague-Dawley rat at 10 mg/kg, po after 8 hrs; assay type: ADME, organism-based; set-up: dose 10 mg/kg, route oral; outline: as §4
Brain = assay: Drug level in Sprague-Dawley rat brain at 10 mg/kg, po after 8 hrs; assay type: ADME, organism-based; set-up: dose 10 mg/kg, route oral; details: in vivo; outline: as §4
Rattus norvegicus [15] = assay: Antiobesity activity in Sprague-Dawley rat assessed as reduction of food intake at 10 mg/kg, po after 20 hrs; assay type: functional; set-up: scale not given: the % may be the effect or the level left
Rattus norvegicus [16] = assay: Antiobesity activity in Sprague-Dawley rat assessed as reduction of caloric intake at 30 mg/kg, po after 4 days; assay type: functional; set-up: scale not given: the % may be the effect or the level left; outline: as §5
Rattus norvegicus [17] = species on record: Rattus norvegicus; assay: Antiobesity activity in Sprague-Dawley rat assessed as reduction of food intake after 20 hrs; assay type: functional, organism-based
[18] = molecular target: 5-hydroxytryptamine receptor 2B (Rattus norvegicus) (UniProt P30994); assay: Intrinsic activity at 5HT2B receptor in rat fundus at 10 uM relative to control
5-hydroxytryptamine receptor 2B (Rattus norvegicus), sequence (P30994 whole entry, looked up): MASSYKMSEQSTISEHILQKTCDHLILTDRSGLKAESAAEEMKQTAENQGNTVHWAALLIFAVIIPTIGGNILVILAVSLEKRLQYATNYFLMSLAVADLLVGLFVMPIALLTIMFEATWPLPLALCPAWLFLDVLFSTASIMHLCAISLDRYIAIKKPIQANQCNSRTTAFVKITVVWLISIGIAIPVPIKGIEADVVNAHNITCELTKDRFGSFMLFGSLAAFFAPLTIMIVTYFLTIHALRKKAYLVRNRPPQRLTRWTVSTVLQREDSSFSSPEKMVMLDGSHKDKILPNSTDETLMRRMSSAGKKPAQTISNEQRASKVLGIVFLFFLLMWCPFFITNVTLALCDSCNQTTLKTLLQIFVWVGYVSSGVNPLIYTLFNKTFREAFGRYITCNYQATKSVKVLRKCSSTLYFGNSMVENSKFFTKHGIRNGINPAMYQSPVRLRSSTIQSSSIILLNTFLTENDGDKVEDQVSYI

T4 sequence (P28223 whole entry): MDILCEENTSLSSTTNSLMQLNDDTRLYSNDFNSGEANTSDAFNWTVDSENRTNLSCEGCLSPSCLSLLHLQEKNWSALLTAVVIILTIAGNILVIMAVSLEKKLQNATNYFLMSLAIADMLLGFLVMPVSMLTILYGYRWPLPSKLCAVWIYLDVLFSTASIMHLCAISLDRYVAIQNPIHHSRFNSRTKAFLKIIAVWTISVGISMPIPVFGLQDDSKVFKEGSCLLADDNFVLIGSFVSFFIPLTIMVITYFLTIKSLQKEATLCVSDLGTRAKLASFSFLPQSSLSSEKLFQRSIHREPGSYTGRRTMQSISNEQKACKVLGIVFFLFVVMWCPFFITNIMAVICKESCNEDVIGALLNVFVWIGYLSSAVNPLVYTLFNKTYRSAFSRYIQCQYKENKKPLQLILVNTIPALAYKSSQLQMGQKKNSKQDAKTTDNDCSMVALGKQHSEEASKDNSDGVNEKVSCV
T2 sequence (P41595 whole entry): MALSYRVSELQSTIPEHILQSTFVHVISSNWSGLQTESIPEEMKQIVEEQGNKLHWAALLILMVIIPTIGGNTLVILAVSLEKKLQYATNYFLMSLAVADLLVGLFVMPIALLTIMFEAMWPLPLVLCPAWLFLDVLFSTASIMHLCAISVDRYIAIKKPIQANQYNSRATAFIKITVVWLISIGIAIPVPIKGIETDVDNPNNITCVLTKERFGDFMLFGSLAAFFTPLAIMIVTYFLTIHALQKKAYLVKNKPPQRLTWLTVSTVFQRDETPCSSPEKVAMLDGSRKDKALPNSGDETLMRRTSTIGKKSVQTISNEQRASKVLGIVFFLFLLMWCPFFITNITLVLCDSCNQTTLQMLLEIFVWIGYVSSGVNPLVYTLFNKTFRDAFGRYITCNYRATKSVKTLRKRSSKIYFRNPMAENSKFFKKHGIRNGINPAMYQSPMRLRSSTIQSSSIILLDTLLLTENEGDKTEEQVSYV

Structure (SMILES): Cc1cccc2c1C(=O)NC1CNCCN21 (stereo in doubt; (-)-2a) [listing 1 of 2 here]
- Intrinsic activity [1]: 0.9

Structure (SMILES): Cc1ccc2c(c1)C(=O)NC1CNCCN21 (single isomer, unassigned)
- EC50 [2]: > 10000 nM
- Ki [3]: 61 nM
- Intrinsic activity [4]: 0
- Ki [5]: 998 nM
- Intrinsic activity [1]: 1
- EC50 [6]: > 705 nM
- EC50 [7]: 133 nM
- Intrinsic activity [8]: 0.34
- Ki [9]: 1220 nM

Structure (SMILES): O=C1NC2CNCCN2c2cccc(C(F)(F)F)c21 (single isomer, unassigned)
- EC50 [2]: > 10000 nM
- Ki [3]: 13 nM
- Ki [5]: 153 nM
- Intrinsic activity [1]: 0.93
- EC50 [7]: 92 nM
- Ki [9]: 184 nM

Structure (SMILES): Cc1ccc2c(c1)N1CCNCCC1NC2=O (stereo in doubt; (+)-3c) [listing 1 of 2 here]
- EC50 [2]: > 10000 nM
- Ki [3]: 41 nM
- AUC at 8 h [10]: 9.24 µM·h
- Ki [5]: 6.5 nM
- Activity (Rattus norvegicus [11]): 25%
- EC50 [6]: 952 nM
- Activity (Rattus norvegicus [12]): 2.7%
- Tmax [13]: 1.5 h
- concentration at 8 h [14]: 714 nM
- EC50 [7]: 6.6 nM
- Drug uptake (Brain): 108 nmol/kg
- Activity (Rattus norvegicus [15]): 18%
- Ki [9]: 364 nM
- Activity (Rattus norvegicus [16]): 19%

Structure (SMILES): Cc1ccc2c(c1)N1CCNCCC1NC2=O (stereo in doubt; (+)-3c) [listing 2 of 2 here]
- Intrinsic activity [4]: 0
- Intrinsic activity [1]: 1.1
- Intrinsic activity [8]: 0.28

Structure (SMILES): Cc1cccc2c1C(=O)NC1CNCCN21 (single isomer, unassigned; (+))
- Intrinsic activity [4]: 0
- Intrinsic activity [1]: 1
- Intrinsic activity [8]: 0
- Activity (Rattus norvegicus [17]): Dose-dependent effect

Structure (SMILES): O=C1NC2CNCCCN2c2cccc(Cl)c21 (racemic)
- Ki [3]: 734 nM
- Ki [5]: 1550 nM
- Ki [9]: 13600 nM

Structure (SMILES): O=C1NC2CCNCCN2c2ccccc21 (single isomer, unassigned)
- EC50 [2]: 101 nM
- Ki [3]: 67 nM
- Intrinsic activity [4]: 0.6
- Ki [5]: 49 nM
- Intrinsic activity [1]: 0.8
- EC50 [6]: 248 nM
- EC50 [7]: 16 nM
- Intrinsic activity [8]: 1
- Ki [9]: 269 nM

Structure (SMILES): Cc1ccc2c(c1)N1CCNCCC1NC2=O (stereo in doubt; (-)-3c) [listing 1 of 2 here]
- Intrinsic activity [1]: 0.66
- Intrinsic activity [8]: 0.11

Structure (SMILES): O=C1NC2CNCCN2c2ccc(Cl)cc21 (single isomer, unassigned)
- Ki [3]: 72 nM
- Ki [5]: 757 nM
- Intrinsic activity [1]: 0.97
- EC50 [7]: 110 nM
- Ki [9]: 397 nM

Structure (SMILES): Cc1ccc2c(c1)N1CCNCCC1NC2=O (stereo in doubt; (-)-3c) [listing 2 of 2 here]
- Ki [3]: 51 nM
- Ki [5]: 60 nM
- EC50 [6]: > 10000 nM
- EC50 [7]: 92 nM
- Ki [9]: 454 nM

Structure (SMILES): Cc1cccc2c1C(=O)NC1CCNCCN21 (configuration not stated)
- EC50 [2]: 61 nM
- Ki [3]: 10 nM
- Intrinsic activity [4]: 0.44
- Ki [5]: 2.9 nM
- Intrinsic activity [1]: 1
- EC50 [6]: 70 nM
- Intrinsic activity [18]: 0.2
- EC50 [7]: 2 nM
- Intrinsic activity [8]: 1
- Ki [9]: 141 nM

Structure (SMILES): O=C1NC2CNCCN2c2cccc(Cl)c21 (configuration not stated)
- EC50 [2]: > 10000 nM
- Ki [3]: 18 nM
- Intrinsic activity [4]: 0
- Ki [5]: 223 nM
- Intrinsic activity [1]: 0.8
- EC50 [6]: > 10000 nM
- EC50 [7]: 43 nM
- Intrinsic activity [8]: 0
- Ki [9]: 334 nM

Structure (SMILES): Cc1ccc2c(c1)N1CCNCC1NC2=O (single isomer, unassigned)
- EC50 [2]: > 10000 nM
- Ki [3]: 280 nM
- Intrinsic activity [4]: 0
- Ki [5]: 479 nM
- Intrinsic activity [1]: 1
- EC50 [6]: > 1000 nM
- EC50 [7]: 34 nM
- Intrinsic activity [8]: 0.26
- Ki [9]: 600 nM

Structure (SMILES): Cc1cccc2c1N1CCNCC1NC2=O (configuration not stated)
- Ki [3]: 2390 nM
- Ki [5]: 6150 nM
- Intrinsic activity [1]: 0.4
- EC50 [6]: > 10000 nM
- EC50 [7]: 4200 nM
- Intrinsic activity [8]: 0
- Ki [9]: > 10000 nM

Structure (SMILES): O=C1NC2CNCCN2c2ccccc21 (single isomer, unassigned)
- Ki [3]: 137 nM
- Ki [5]: 1940 nM
- Intrinsic activity [1]: 0.96
- EC50 [7]: 137 nM
- Ki [9]: 1980 nM

Structure (SMILES): Clc1cccc(N2CCNCC2)c1
- Intrinsic activity [4]: 0.4
- Intrinsic activity [1]: 1
- Intrinsic activity [8]: 0.3

Structure (SMILES): O=C1NC2CNCCN2c2c(Cl)cccc21 (configuration not stated)
- Ki [3]: > 10000 nM
- Ki [5]: > 10000 nM
- Intrinsic activity [1]: 0
- EC50 [7]: > 10000 nM
- Ki [9]: > 10000 nM

Structure (SMILES): O=C1NC2CCNCCN2c2cccc(Cl)c21 (single isomer, unassigned)
- EC50 [2]: 46 nM
- Ki [3]: 23 nM
- Intrinsic activity [4]: 0.5
- Ki [5]: 9 nM
- Intrinsic activity [1]: 1
- EC50 [6]: 130 nM
- EC50 [7]: 1.8 nM
- Intrinsic activity [8]: 0.8
- Ki [9]: 168 nM

Structure (SMILES): Cc1cccc2c1C(=O)NC1CNCCN21 (stereo in doubt; (-)-2a) [listing 2 of 2 here]
- Ki [3]: 206 nM
- Ki [5]: 2080 nM
- EC50 [7]: 989 nM
- Ki [9]: 4480 nM
